# Bioassay records: PubChem BioAssay, Broad Institute
# Wnt bcat act – Wnt/beta-catenin pathway activation; Wnt/beta-catenin reporter cell assay, activator, plate reader; activation, % at 9.35 µM; 300,000 tested, 1.2% active; in the data active = activation above about 30%, passing the limit was not always enough; inconclusive = no clear call, values can overlap the other calls;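 also: 0% = neutral control wells and 100% = positive control wells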
# SR-BI DiI inh – blocks mouse SR-BI lipid uptake from DiI-HDL; ldlA[mSR-BI] CHO cells, DiI-HDL uptake fluorescence, 3 h; AID 488896; inhibition, % at 12.5 µM; 320,000 tested, 0.96% active; Q61009;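 active = mean replicate inhibition of at least 70% and a set share of replicates each scoring 70 or more; inconclusive = meets just one of the two criteria; inactive = fails both criteria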;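 also: 0% = median of neutral control wells and 100% = median of positive control wells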
# Target sequence (Q61009 whole entry, looked up): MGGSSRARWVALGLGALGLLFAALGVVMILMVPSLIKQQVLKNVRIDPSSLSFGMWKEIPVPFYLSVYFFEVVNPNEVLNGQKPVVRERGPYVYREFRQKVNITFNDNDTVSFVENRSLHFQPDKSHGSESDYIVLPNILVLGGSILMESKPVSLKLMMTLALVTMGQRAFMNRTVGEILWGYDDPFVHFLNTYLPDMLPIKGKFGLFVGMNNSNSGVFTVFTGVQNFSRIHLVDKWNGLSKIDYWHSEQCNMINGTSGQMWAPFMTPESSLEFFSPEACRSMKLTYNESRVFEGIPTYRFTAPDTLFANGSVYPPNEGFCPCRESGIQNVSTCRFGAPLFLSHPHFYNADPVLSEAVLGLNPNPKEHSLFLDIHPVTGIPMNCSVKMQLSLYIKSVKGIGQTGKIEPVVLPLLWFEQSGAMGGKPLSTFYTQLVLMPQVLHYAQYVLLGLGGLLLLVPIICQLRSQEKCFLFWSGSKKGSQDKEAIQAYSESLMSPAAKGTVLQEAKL
# SR-BI uptake up – SR-BI HDL lipid transfer activation | CHO ldlA[mSR-BI] cells, DiI-HDL uptake fluorescence, 3 h; 100 = double the neutral-control signal | activation, % at 12.5 µM | 320,000 tested, 0.096% active;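 active = mean replicate activation of at least 60% and every replicate at or above 60%; inconclusive = mean or all-replicate condition met, but not both; inactive = mean below 60% and not all replicates reaching 60%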;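 also: 0% = median plate neutral-control signal and 100% = twice that signal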
#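 system = CHO ldlA[mSR-BI] cells, LDL receptor-null, SR-BI overexpressing | medium = Ham's F12 with 0.5% BSA, HEPES 25 mM, pH 7.4 | probe or stimulus = DiI-HDL 10 µg/mL | compound dosing = single-point compound dose | incubation = compound exposure 3 h, 37 °C | technique = DiI fluorescence, bottom read | read-out = cell-associated DiI fluorescence as measure of HDL uptake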
# HSF1 activator – increases HSF-1 driven luciferase reporter signal | NIH3T3-HGL HSF-1 luciferase reporter, MG132, 8 h; 100% = twice DMSO control signal | 300,000 tested, 1.7% active | activation, % at 9 µM;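 active = mean replicate activation of at least 50% with a set share of replicates each reaching 50%; inconclusive = only one of those two conditions met; inactive = mean below 50% and too few replicates reaching it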;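 also: 0% = median of the neutral control wells and 100% = twice that signal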
# MITF TRPM1 HTS – increases MITF-driven TRPM1 promoter luciferase signal | SK-MEL-5 TRPM1-promoter luciferase, 24 h; % of positive control, neutral wells = 0 | activation, % at 12.5 µM | 300,000 tested, 0.75% active | AID 588334;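 active = mean activation of at least 80% with every replicate also reaching 80%; inconclusive = mean reaches 80% but some replicate falls short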;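 also: 0% = neutral control wells and 100% = parthenolide positive control wells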
# The depositor's hits bear a star; ? = inconclusive; / = not tested or not shown. Rows were chosen to be rich in hits. Some 3.6% of all compounds tested hit in one or more screens of this group.
SMILES,Wnt bcat act,SR-BI DiI inh,SR-BI uptake up,HSF1 activator,MITF TRPM1 HTS
COc1ccc(NC(=O)C(c2cc3ccccc3o2)n2c(=O)c(-c3cc4ccccc4[nH]3)nc3ccccc32)cc1 (configuration not stated),0,/,/,/,/
O/N=C/c1ccc(OCc2ccccc2F)c(Cl)c1,/,2,-2,84*,55
CSc1ncnc2c1ncn2CCCNCc1ccccn1,-1,/,/,/,/
Cc1cccc(C)c1NC(=O)C(c1ccncc1)N1CCN(CCN(C)C)CC1 (configuration not stated),-1,/,/,/,/
CN1OC[C@@H]2CN(C(=S)Nc3cc(C(F)(F)F)cc(C(F)(F)F)c3)[C@H](c3ccccc3Br)C[C@@H]21,-3,/,/,/,/
CN(C(=O)/C=C/c1ccc(F)cc1)C1CCCCC1,0,/,/,61*,/
COC(=O)[C@@]12C[C@@H](CC(=O)NCc3ccc(C)o3)C(=O)N(Cc3cccc4ccccc34)C1=CCC(C)(C)C2,-5,/,/,/,/
CCc1ccccc1NC(=O)CSc1nc2n[nH]c(C)c2c(=N)n1-c1ccc(OC)cc1,-3,-13,13,/,/
Cc1oc(-c2cccs2)nc1CNC[C@H]1O[C@@H](n2cnc3c(N)ncnc32)[C@H](O)[C@@H]1O,0,-24,24,/,6
COc1ccc(/C=N/NC(=O)c2nc(-c3ccccc3)cc(-c3ccccc3)n2)cc1OC,/,67,-67,-18,16
CC(=O)c1ccc(N=Nc2ccc(N)cc2)cc1,34*,/,/,29,15
CC(=O)c1ccc(N(C(=O)c2ccco2)C(C(=O)NC2CCCC2)c2ccc(N3CCOCC3)cc2)cc1 (configuration not stated),5,-2,2,69*,7
Cc1c(/C=N/Nc2nc3ccccc3[nH]2)c2ccccc2n1C,12,37,-37,332*,/
CC(=O)N1CCN(c2ccc(Nc3ncnc4c3oc3ccccc34)cc2)CC1,/,29,-29,12,-2
COc1ccc(CCNC(=O)c2ccc(N(C)S(=O)(=O)c3ccc(C)cc3)cc2)cc1OC,-3,74*,-74,-11,0
Cc1ccc(C)c(N(C(=O)c2csnn2)C(C(=O)NC2CCCC2)c2ccncc2)c1 (configuration not stated),-2,-13,13,9,-3
COc1ccc(-c2cc(-c3ccc(C)cc3)n[nH]2)c(O)c1,55*,49,-49,31,68
NC(=O)C1CCN(C(=O)CCSc2ccc(Cl)cc2)CC1,/,-5,5,20,20
CCOC(=O)c1c(COc2ccccc2)oc2ccc(O)cc12,/,/,/,105*,/
CC(=O)O[C@@H]1C=C[C@@H](C#Cc2ccc(C(C)(C)C)cc2)O[C@@H]1COC(=O)Nc1ccccc1,-8,/,/,/,/
Cc1ccc(OCC(=O)Nc2ccc3c(c2)C(=O)N(CCC(=O)O)C3=O)cc1,-1,-22,22,-1,-6
N/C(=N\OC(=O)COc1ccc(Cl)cc1Cl)c1ccccn1,6,-3,3,74*,27
COc1ccc(N2CCC(CNC(=O)Nc3ccc(OC)cc3OC)C2)cc1 (configuration not stated),-1,96*,-96,3,-5
CCN(CC)C(=O)c1cc(-c2ccc(Br)cc2)on1,/,8,-8,58*,?
Cc1csc(NC(=O)c2ccc3ccccc3n2)n1,26,-23,23,55*,36
SMILES,Wnt bcat act,SR-BI DiI inh,SR-BI uptake up,HSF1 activator,MITF TRPM1 HTS
CS(=O)(=O)N1CCN(c2ccccc2NC(=O)c2cc3ccccc3o2)CC1,1,75*,-75,1,-6
Oc1cccc(-c2nc3ccccc3s2)c1,22,0,0,38,16
COc1cc(NC(=S)NCCc2c[nH]c3ccccc23)c(OC)cc1Cl,/,73*,-73,-2,6
CCN(CCO)Cc1csc2ccc(Cl)cc12,-3,-70,70*,-12,-8
CCCc1c(C(=O)N/N=C/C2CC=CCC2)nnn1-c1nonc1N (configuration not stated),-2,/,/,/,/
CC(=O)OC(C(=O)Nc1nccs1)c1ccccc1 (configuration not stated),0,12,-12,-1,/
CCc1nc2ccc(C(=O)NCC3CCCCC3)cn2c1N(C)Cc1nccs1,-1,/,/,/,/
CC(C)CN1CCC(CN2C(=S)NC[C@@H]2Cc2ccccc2)CC1,-5,/,/,/,/
Cc1ccc(NC(=O)CN(C)C(=O)C2CSC3(C)CCC(=O)N23)cc1 (configuration not stated),-2,/,/,/,/
C[C@H](NC(=O)[C@@H]1CCCN1C(=O)[C@@H]1CCCN1C(=O)c1cccc2ccccc12)c1ccccc1,-3,/,/,/,/
O/N=C/c1ccc(OCc2ccccc2)c(Cl)c1,/,1,-1,58*,77
O=C(Nc1ccc(N2CCCCC2)cc1)c1ccc([N+](=O)[O-])o1,-6,24,-24,91*,-51
